# Experimental data reported in ChEMBL document CHEMBL5344479, “N-Arylsulfonamide-based adenosine analogues to target RNA cap N7-methyltransferase nsp14 of SARS-CoV-2” (RSC Med Chem, 2024).
# Columns and labels:
# [1] = biological target: Replicase polyprotein 1ab (Severe acute respiratory syndrome coronavirus 2) (UniProt P0DTD1); assay: Inhibition of N-terminal hexa-histidine tagged recombinant SARS-CoV-2 nsp14 RNA cap N7-methyltransferase activity expressed in Escherichia coli C2566 assessed as residual enzyme activity using GpppAC4 synthetic RNA and [3H]-SAM as substrate at 50 uM incubated for 30 mins by filter binding assay based liquid scintillation counter analysis relative to control
# Method in brief: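 Recombinant nsp14 (10 nM), purified by cobalt IMAC and size exclusion, was premixed with compound at 50 µM (2.5% final DMSO). Then 0.7 µM GpppAC4 RNA, 1.9 µM SAM and 0.1 µM 3H-SAM were added in 40 mM Tris-HCl pH 8.0, 1 mM DTT, 1 mM MgCl2. After 30 min at 30 °C, reactions were stopped by 10-fold ice-cold water dilution, DEAE-filtered, washed and scintillation-counted.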
# [2] = biological target: Replicase polyprotein 1ab (Severe acute respiratory syndrome coronavirus 2, UniProt P0DTD1); assay: Inhibition of N-terminal hexa-histidine tagged recombinant SARS-CoV-2 nsp14 RNA cap N7-methyltransferase activity expressed in Escherichia coli C2566 using GpppAC4 synthetic RNA and [3H]-SAM as substrate incubated for 30 mins by filter binding assay based liquid scintillation counter analysis
SMILES,Activity [1] [%],IC50 [2] [µM]
CCN(Cc1cn(C[C@H]2O[C@@H](n3cnc4c(N)ncnc43)[C@H](O)[C@@H]2O)nn1)S(=O)(=O)c1ccc(Cl)cc1,69,
Nc1ncnc2c1ncn2[C@@H]1O[C@H](CSCCNS(=O)(=O)c2ccc(Cl)cc2[N+](=O)[O-])[C@@H](O)[C@H]1O,2,0.9
CCN(Cc1cn(C[C@H]2O[C@@H](n3cnc4c(N)ncnc43)[C@H](O)[C@@H]2O)nn1)S(=O)(=O)c1ccc(C(F)(F)F)cc1,47,
CCN(CCNS(=O)(=O)c1ccc(C(F)(F)F)cc1)C[C@H]1O[C@@H](n2cnc3c(N)ncnc32)[C@H](O)[C@@H]1O,83,
Nc1ncnc2c1ncn2[C@@H]1O[C@H](CS(=O)(=O)CCNS(=O)(=O)c2ccc(C(F)(F)F)cc2)[C@@H](O)[C@H]1O,37,38.4
Nc1ncnc2c1ncn2[C@@H]1O[C@H](Cn2cc(CNS(=O)(=O)c3ccc(Cl)cc3)nn2)[C@@H](O)[C@H]1O,72,
CCN(Cc1cn(C[C@H]2O[C@@H](n3cnc4c(N)ncnc43)[C@H](O)[C@@H]2O)nn1)S(=O)(=O)c1ccc(OC)cc1,60,
CCN(CCNS(=O)(=O)c1ccc(C)cc1)C[C@H]1O[C@@H](n2cnc3c(N)ncnc32)[C@H](O)[C@@H]1O,66,
CCN(Cc1cn(C[C@H]2O[C@@H](n3cnc4c(N)ncnc43)[C@H](O)[C@@H]2O)nn1)S(=O)(=O)c1ccc(F)cc1,93,
Nc1ncnc2c1ncn2[C@@H]1O[C@H](CSCCNS(=O)(=O)c2ccc(C(F)(F)F)cc2)[C@@H](O)[C@H]1O,7,7.3
CCN(Cc1cn(C[C@H]2O[C@@H](n3cnc4c(N)ncnc43)[C@H](O)[C@@H]2O)nn1)S(=O)(=O)c1ccc(C)cc1,59,
Nc1ncnc2c1ncn2[C@@H]1O[C@H](Cn2cc(CNS(=O)(=O)c3ccccc3)nn2)[C@@H](O)[C@H]1O,59,
Cc1ccc(S(=O)(=O)NCCS(=O)(=O)C[C@H]2O[C@@H](n3cnc4c(N)ncnc43)[C@H](O)[C@@H]2O)cc1,38,49
Cc1ccc(S(=O)(=O)NCc2cn(C[C@H]3O[C@@H](n4cnc5c(N)ncnc54)[C@H](O)[C@@H]3O)nn2)cc1,50,
N#Cc1ccc(S(=O)(=O)NCCSC[C@H]2O[C@@H](n3cnc4c(N)ncnc43)[C@H](O)[C@@H]2O)cc1,21,15.6
COc1ccc(S(=O)(=O)NCc2cn(C[C@H]3O[C@@H](n4cnc5c(N)ncnc54)[C@H](O)[C@@H]3O)nn2)cc1,63,

SMILES,Activity [1] [%],IC50 [2] [µM]
N#Cc1ccc(S(=O)(=O)NCCS(=O)(=O)C[C@H]2O[C@@H](n3cnc4c(N)ncnc43)[C@H](O)[C@@H]2O)cc1,42,52.4
Nc1ncnc2c1ncn2[C@@H]1O[C@H](CS(=O)(=O)CCNS(=O)(=O)c2ccc([N+](=O)[O-])cc2)[C@@H](O)[C@H]1O,27,27.4
Nc1ncnc2c1ncn2[C@@H]1O[C@H](CSCCNS(=O)(=O)c2ccc([N+](=O)[O-])cc2)[C@@H](O)[C@H]1O,9,4.7
Nc1ncnc2c1ncn2[C@@H]1O[C@H](Cn2cc(CNS(=O)(=O)c3ccc(C(F)(F)F)cc3)nn2)[C@@H](O)[C@H]1O,81,
CCN(CCNS(=O)(=O)c1ccc([N+](=O)[O-])cc1)C[C@H]1O[C@@H](n2cnc3c(N)ncnc32)[C@H](O)[C@@H]1O,57,
CCN(CCNS(=O)(=O)c1ccc(C#N)cc1)C[C@H]1O[C@@H](n2cnc3c(N)ncnc32)[C@H](O)[C@@H]1O,67,
COc1ccc(S(=O)(=O)NCCSC[C@H]2O[C@@H](n3cnc4c(N)ncnc43)[C@H](O)[C@@H]2O)c([N+](=O)[O-])c1,0,0.9
Nc1ncnc2c1ncn2[C@@H]1O[C@H](CSCCNS(=O)(=O)c2ccccc2)[C@@H](O)[C@H]1O,13,4.6
Nc1ncnc2c1ncn2[C@@H]1O[C@H](CS(=O)(=O)CCNS(=O)(=O)c2ccccc2)[C@@H](O)[C@H]1O,48,23.3
CCN(Cc1cn(C[C@H]2O[C@@H](n3cnc4c(N)ncnc43)[C@H](O)[C@@H]2O)nn1)S(=O)(=O)c1ccccc1,84,
CCN(CCNS(=O)(=O)c1ccccc1)C[C@H]1O[C@@H](n2cnc3c(N)ncnc32)[C@H](O)[C@@H]1O,87,
Nc1ncnc2c1ncn2[C@@H]1O[C@H](CSCCNS(=O)(=O)c2ccccc2[N+](=O)[O-])[C@@H](O)[C@H]1O,0,2.04
Cc1ccc(S(=O)(=O)NCCSC[C@H]2O[C@@H](n3cnc4c(N)ncnc43)[C@H](O)[C@@H]2O)cc1,10,2.2
Cc1cccc(S(=O)(=O)NCc2cn(C[C@H]3O[C@@H](n4cnc5c(N)ncnc54)[C@H](O)[C@@H]3O)nn2)c1,82,
Nc1ncnc2c1ncn2[C@@H]1O[C@H](Cn2cc(CNS(=O)(=O)c3ccc(F)cc3)nn2)[C@@H](O)[C@H]1O,91,
